Measured values taken from ChEMBL document CHEMBL4041463, “Pyrazolo[1,5-a]pyridine-3-carboxamide hybrids: Design, synthesis and evaluation of anti-tubercular activity” (Eur J Med Chem, 2017).
In brackets after ≈: the same amount, converted by molar mass.

Assays:
Assay type in all cases: functional
[1] = tested on: Mycobacterium tuberculosis; experiment: Antitubercular activity against Mycobacterium tuberculosis H37Ra harboring pTYOK in UAIRa broth culture assessed as concentration required to reduce relative luminescence unit to <10% measured after 4 days by autoluminescence assay; details: 96 h
[2] = tested on: Mycobacterium tuberculosis; experiment: Antitubercular activity against isoniazid resistant Mycobacterium tuberculosis H37Rv harboring KAtG Y155 deletion mutant after 5 days
Method in brief: (§1)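 Ten-point two-fold DMSO dilutions in 7H9-Tw-OADC, final DMSO 2%, top concentration 200 µM. Incubated 5 days; growth read as OD590. Controls: medium/DMSO background, 100 µM rifampicin, DMSO-only, plus rifampicin dose-response. Gompertz fit of % growth; MIC taken as onset of zero growth. Plate acceptance: OD590 >0.2 in maximum-growth wells and rifampicin MIC within 3-fold of expected.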

[3] = tested on: Mycobacterium tuberculosis; experiment: Antitubercular activity against rifampicin resistant Mycobacterium tuberculosis H37Rv harboring rpoB S522L mutant after 5 days; method in brief: as §1
[4] = tested on: Mycobacterium tuberculosis; experiment: Antitubercular activity against fluoroquinolone resistant Mycobacterium tuberculosis H37Rv harboring gyrB D94N mutant after 5 days; method in brief: as §1
[5] = tested on: Mycobacterium tuberculosis; experiment: Antitubercular activity against isoniazid resistant Mycobacterium tuberculosis ATCC 35822 after 5 days; details: ATCC 35822, 120 h; method in brief: as §1
[6] = tested on: Mycobacterium tuberculosis; experiment: Antitubercular activity against rifampicin resistant Mycobacterium tuberculosis ATCC 35828 after 5 days; details: ATCC 35828, 120 h; method in brief: as §1

SMILES	MIC [1] [µg/mL]	MIC [2] [µg/mL]	MIC [3] [µg/mL]	MIC [4] [µg/mL]	MIC [5] [µg/mL]	MIC [6] [µg/mL]
CCc1nn2ccc(Cl)cc2c1C(=O)NCc1ccc(-c2ccc(OC(F)(F)F)cc2)nc1	0.1 (≈ 0.211 µM)	–	–	–	–	–
CCc1nn2ccc(Cl)cc2c1C(=O)NCC1CCN(CC23CC4CC(CC(C4)C2)C3)CC1	3 (≈ 6.4 µM)	–	–	–	–	–
CCc1nn2ccc(Cl)cc2c1C(=O)NC[C@H]1CN(c2ccc(N3CCOCC3)c(F)c2)C(=O)O1	> 10	–	–	–	–	–
Cc1ccn2nc(C)c(C(=O)NCc3ccc(N4CCC(Oc5ccc(OC(F)(F)F)cc5)CC4)cc3)c2c1	0.03 (≈ 0.0557 µM)	–	–	–	–	–
CCc1nn2ccc(Cl)cc2c1C(=O)NC/C=C(\C)CCC=C(C)C	0.3 (≈ 0.834 µM)	–	–	–	–	–
Cc1ccn2nc(C)c(C(=O)NCc3ccc(OC(F)(F)F)cc3)c2c1	3 (≈ 8.26 µM)	–	–	–	–	–
NNC(=O)c1ccncc1 [ISONIAZID]	0.41 (≈ 2.99 µM)	>27	0.056 (≈ 0.408 µM)	0.088 (≈ 0.642 µM)	> 27	0.11 (≈ 0.802 µM)
C[C@H]1COc2c(N3CCN(C)CC3)c(F)cc3c(=O)c(C(=O)O)cn1c23.C[C@H]1COc2c(N3CCN(C)CC3)c(F)cc3c(=O)c(C(=O)O)cn1c23.O [LEVOFLOXACIN]	–	0.44	0.37	10	0.59	0.63
CO[C@H]1/C=C/O[C@@]2(C)Oc3c(C)c(O)c4c(O)c(c(/C=N/N5CCN(C)CC5)c(O)c4c3C2=O)NC(=O)/C(C)=C\C=C\[C@H](C)[C@H](O)[C@@H](C)[C@@H](O)[C@@H](C)[C@H](OC(C)=O)[C@@H]1C [RIFAMPIN]	0.03 (≈ 0.0365 µM)	0.016 (≈ 0.0194 µM)	0.42 (≈ 0.51 µM)	0.017 (≈ 0.0207 µM)	0.007 (≈ 0.00851 µM)	> 41
